Bioassay records deposited in PubChem by Sanford-Burnham Center for Chemical Genomics.
DNMT1 inh – DNMT1 (human) enzyme inhibition. 360,000 tested, 0.83% active. DNMT1 molecular beacon, Hinp1I cleavage, fluorescence. AID 588458. inhibition (reported as % activation of signal), % at 10 µM; in the data active = inhibition above about 50%
STEP inh – inhibitors of human striatal-enriched phosphatase STEP. 360,000 tested, 0.25% active. recombinant STEP, OMFP fluorogenic substrate, fluorescence. inhibition, % at 20 µM. P54829;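 active = inhibition at 20 µM, scaled per plate between control wells, above about 37%, limit read from the data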;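 also: 0% = DMSO with enzyme and substrate and 100% = substrate only without enzyme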
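System: isolated STEP enzyme; schedule: 20 min enzyme reaction at room temperature, protected from light; medium: Bis-Tris buffer pH 6.0, 2.5 mM DTT, 0.005% Tween 20; signal: fluorescence, 480/540 nm; dosing: single compound dose of 20 µM, 1% DMSO final; also added: OMFP substrate, 25 µM final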
CSN deneddyl inh – inhibitors of human CSN-mediated cullin deneddylation; AID 651999; Q92905; inhibition, % at 12.5 µM; 360,000 tested, 0.38% active; Purified CSN, SCF-Nedd8-OG deneddylation, fluorescence polarization;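 active = pattern-corrected inhibition above about 35%, with an unprinted fluorescence ratio check between 0.5 and 1.5, limit read from the data, passing the limit was not always enough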;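 also: 0% = enzyme with substrate and 100% = substrate without enzyme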
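assay system = purified human Csn5 enzyme expressed in HEK293T cells | amount = 0.24 nM enzyme | buffer or medium = Tris/NaCl/DTT buffer, pH 7.5 | reagent = 10 nM SCFSkp2-Nedd8OG | compound = one concentration, 12.5 µM, 0.25% DMSO | times = 90 min reaction at room temperature | signal = FP | read-out basis = % inhibition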
Scp-1 inhibitor – inhibitors of human Scp-1 phosphatase | 340,000 tested, 0.88% active | Recombinant Scp1, phosphopeptide, malachite green phosphate absorbance | Q9GZU7 | inhibition, % at 20 µM;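 active = inhibition above about 50% at 20 µM, limit read from the data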;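 also: plate controls were DMSO wells with enzyme for no effect and wells lacking enzyme for full effect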
Target sequence (Q9GZU7 76-261 limits assumed): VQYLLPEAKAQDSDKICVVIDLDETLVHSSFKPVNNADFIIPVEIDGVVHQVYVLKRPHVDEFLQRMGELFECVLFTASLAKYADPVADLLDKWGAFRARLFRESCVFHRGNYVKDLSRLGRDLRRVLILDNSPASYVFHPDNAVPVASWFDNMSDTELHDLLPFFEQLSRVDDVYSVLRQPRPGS
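Test system: SCP-1 catalytic domain; Buffer or medium: Acidic Tris acetate buffer with magnesium and detergent; Also added: Phosphorylated 17-residue peptide substrate; Compound: single 20 µM dose, 1% DMSO; Schedule: enzyme reaction 45 min at room temperature, colour 5 min, stabilisation 30 min; Signal: Phosphate-binding colour reagent, absorbance read at 630 nm.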
SUMO1-SIM PPI – alters human SUMO1 binding to SIM partners. P63165. SUMO1 binding to a labelled peptide, TR-FRET, 1 h. inhibition, % at 20 µM. 360,000 tested, 0.33% active; in the data active = inhibition above about 37%
Target sequence (P63165 whole entry, looked up): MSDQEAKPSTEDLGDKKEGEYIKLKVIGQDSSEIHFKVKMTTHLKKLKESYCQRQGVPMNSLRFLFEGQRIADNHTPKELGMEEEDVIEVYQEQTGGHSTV
LMPTP block – blocks human LMPTP phosphatase; P24666; recombinant LMPTP-A, OMFP fluorogenic substrate, fluorescence intensity; inhibition, % at 20 µM; 360,000 tested, 0.22% active;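 active = compounds that cut the enzyme signal by at least half of the control window in the single-dose screen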;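 also: plate controls were DMSO wells with enzyme plus substrate for no effect and substrate without enzyme for full effect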
Target sequence (P24666 whole entry, looked up): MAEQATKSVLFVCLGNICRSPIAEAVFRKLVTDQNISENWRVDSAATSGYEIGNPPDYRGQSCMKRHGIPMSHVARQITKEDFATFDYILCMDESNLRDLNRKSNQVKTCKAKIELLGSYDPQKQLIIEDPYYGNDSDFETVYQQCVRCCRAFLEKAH
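Test system – LMPTP-A phosphatase enzyme · Quantity – 0.625 nM LMPTP-A final · Reagent – OMFP substrate, 400 µM final · Dosing – one test concentration per compound, 20 µM, with 3% DMSO overall · Timing – 50 min enzyme reaction at room temperature, protected from light · Detection – fluorescence intensity · Controls – substrate-only low control, DMSO enzyme-plus-substrate high control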
Numbers without * were called inactive; / = no result given. Only some compounds are listed: those with a hit (about 1.9% of all), similar ones and a draw of the others.

SMILES	DNMT1 inh	STEP inh	CSN deneddyl inh	Scp-1 inhibitor	SUMO1-SIM PPI	LMPTP block
CC1(C(=O)Nc2cccc3c2CCCC3)CCN1C(=O)c1cccc(F)c1 (stereo not drawn)	-6	1	1	/	5	0
O=c1/c(=C\c2cc([N+](=O)[O-])cc([N+](=O)[O-])c2O)sc2nc3ccccc3n12	18	35	14	80*	27	9
COc1ccc2c(c1O)Cc1ccccc1C2=O	-24	2	-12	-3	55*	-1
Cc1cc(C(=O)c2ccccc2)cc(C)c1O	7	-1	0	-5	-9	-2
O=C1NC(=S)S/C1=C\c1ccc(SCc2ccco2)o1	103*	50*	56	77*	83*	76*
COc1cc(/C=c2\sc3nc(=O)c(-c4ccccc4)nn3c2=O)ccc1OCCC(C)C	-2	-1	6	-7	4	2
O=C(COC(=O)c1ccco1)Nc1nc2c(F)c(F)c(F)cc2s1	-2	4	11	28	2	23
CCOc1cc(NC(=O)c2ccccc2C)c(OCC)cc1NC(=O)C1=Cc2ccccc2OC1	20	0	0	-5	-3	1
CC(C)(C)c1ccc(Cc2n[nH]c(=S)[nH]c2=O)cc1	4	3	2	-3	6	-2
Cn1ccc2c(-c3ccc4c(c3)OCCO4)cc3c(c21)C1CCC3C1 (stereo not drawn)	-5	2	117*	/	-22	2
CC1CC(=O)c2c(cc3c(-c4c(O)cc(O)c5c(O)c6c(cc45)OC(C)CC6=O)c(O)cc(O)c3c2O)O1 (stereo not drawn)	81*	6	59	15	64*	49
COc1cc(/C=C2\C(=O)N(c3ccc(S(N)(=O)=O)cc3)N=C2C)ccc1OC(=O)c1ccco1	16	27	-5	25	45*	35
c1nc(NC2CCCCC2)c2[nH]cnc2n1	3	0	45*	-6	1	-1
CCOc1ccc(S(=O)(=O)N2CCN=C2c2ccccc2)cc1	1	-1	4	-5	3	-1
Cc1cc(C)nc(/N=c2/ssnc2Cl)c1	-14	5	7	-4	20	79*
Cc1ncc(C)c2c([N+](=O)[O-])cccc12	2	2	12	/	-14	-1
Cc1c(C(=O)OCc2ccccc2)[nH]c2c1C(=O)CC(c1ccco1)C2 (stereo not drawn)	68*	3	19	71*	8	79*
CCOC(=O)C(=Cc1ccc(-c2ccsc2C(=O)OC)o1)C(=O)OCC	-2	0	118*	-4	-2	3
CSCCOC(=O)c1[nH]c2c(c1C)C(=O)CC(c1ccco1)C2 (stereo not drawn)	29	0	5	75*	4	22
CCCCNC(=O)c1nc(C2CCNCC2)oc1-c1cccc(C(F)(F)F)c1	/	/	17	/	11	60*
CC(C)CC1=C/C(=C/c2ccc(-c3ccccc3)o2)C(=O)O1	92*	4	38*	15	14	4
O=C(Nc1ccc2oc(=O)ccc2c1)c1ccc(-c2cccc([N+](=O)[O-])c2)o1	22	28	44	32	75*	54*
COC(=O)C1=CN(c2ccc(C)cc2)C(N)=C(C#N)C1c1ccc(OC)cc1 (stereo not drawn)	/	/	-4	/	-13	-2
O=C(COC(=O)Cc1c(Cl)cccc1Cl)Nc1ccc2[nH]c(=O)[nH]c2c1	0	3	-2	1	55*	0
COc1cccc(-c2csc3nnc(SCC(=O)c4ccc(NC(C)=O)cc4)n23)c1	0	3	17	-2	43*	0
SMILES	DNMT1 inh	STEP inh	CSN deneddyl inh	Scp-1 inhibitor	SUMO1-SIM PPI	LMPTP block
CC(C(=O)N1CCc2ccccc21)N1CCN(Cc2ccc(Cl)cc2)CC1 (stereo not drawn)	0	3	4	-6	4	0
Cc1ccsc1C=Nc1ccc(O)cc1	89*	23	29	-7	68*	33
CCCc1nn2c(=O)cc(COc3ccc(NC(=O)c4ccco4)cc3)nc2s1	-2	-1	3	-7	66*	0
Cc1cc(-c2nn(-c3ccccc3)cc2/C=C2\SC(N)=NC2=O)ccc1OC(C)C	-18	0	4	-2	-7	1
Cc1c(NC(=O)c2cnn3c2NC(c2ccco2)CC3C(F)(F)F)c(=O)n(-c2ccccc2)n1C (stereo not drawn)	1	4	1	-5	-2	-2
COCCOC(=O)c1[nH]c2c(c1C)C(=O)CC(c1ccccc1)C2 (stereo not drawn)	0	2	-4	-2	0	0
Cc1cccc(CC(=O)Nc2cc(=O)n(C)c(=O)n2C)c1	3	10	1	-5	5	-1
O=C(Nc1cc(Cl)ccc1Cl)c1noc2c1CCCC2	4	2	-1	-10	1	0
CCc1cc(CNC(=O)c2ccc3nc(Cc4ccc(OC)c(OC)c4)oc3c2)on1	-2	-2	-2	4	-1	-1
CCc1ccc(NC(=O)CCc2nc3sc4c(c3c(=O)[nH]2)CCCC4)cc1	21	1	2	7	-2	2
COc1ccc2c(c1)N(C)/C(=C/c1cccc[n+]1C)S2	11	-1	3	11	-36	1
CN(C)c1ccc(O)c2c1CC1CC3[C@@H](N(C)C)C(=O)C(C(N)=O)=C(O)[C@]3(O)C(=O)C1=C2O (stereo partly drawn)	90*	21	55	47	23	35
Cc1cc(C)c(C#N)c(N2CCCC2)n1	0	0	-2	-6	2	-1
NCCCC(=O)O	2	-4	-3	-6	1	-1
CCc1ccc(S(=O)(=O)/N=C2/C=C(Sc3ncn[nH]3)C(=O)c3ccccc32)cc1	73*	18	20	5	94*	9
CN(C)/C=C/C(=O)c1ccc(OCCN(C)c2ccccn2)cc1	-1	-1	2	-7	18	51*
CCOc1ccc(C(=O)NCC(=O)OCC(=O)Nc2cccc(S(=O)(=O)N3CCCC3)c2)cc1	-1	2	2	-6	48*	0
CC(C)(C)OC(=O)N(Cc1ccccc1)Cc1ccc(OCc2cccc(NC(=O)C3CC3)c2)cc1	1	-1	2	-4	0	3
CCN(CC)CCOC(=O)c1ccc(NC(=O)CCCN2C(=O)/C(=C/c3cccs3)SC2=S)cc1	-8	5	11	-1	-69	1
O=[N+]([O-])c1ccc(Cl)c(S(=O)(=O)Nc2ccc(-c3ccc(N4CCOCC4)nn3)cc2)c1	2	-1	4	7	-28	1
